# Activity calls are given as the source filed them. The calls are words filed in the database; no cut-off is given here.
# Columns and labels:
# [1] = target: T1, Interleukin-1 receptor-associated kinase 1 (Homo sapiens, UniProt P51617); assay: Covalent binding affinity to recombinant IRAK1 (unknown origin) assessed as labeling at Cys307 residue site measured after 2 hrs by LC-MS analysis
# Target sequence in this assay (P51617 whole entry, looked up): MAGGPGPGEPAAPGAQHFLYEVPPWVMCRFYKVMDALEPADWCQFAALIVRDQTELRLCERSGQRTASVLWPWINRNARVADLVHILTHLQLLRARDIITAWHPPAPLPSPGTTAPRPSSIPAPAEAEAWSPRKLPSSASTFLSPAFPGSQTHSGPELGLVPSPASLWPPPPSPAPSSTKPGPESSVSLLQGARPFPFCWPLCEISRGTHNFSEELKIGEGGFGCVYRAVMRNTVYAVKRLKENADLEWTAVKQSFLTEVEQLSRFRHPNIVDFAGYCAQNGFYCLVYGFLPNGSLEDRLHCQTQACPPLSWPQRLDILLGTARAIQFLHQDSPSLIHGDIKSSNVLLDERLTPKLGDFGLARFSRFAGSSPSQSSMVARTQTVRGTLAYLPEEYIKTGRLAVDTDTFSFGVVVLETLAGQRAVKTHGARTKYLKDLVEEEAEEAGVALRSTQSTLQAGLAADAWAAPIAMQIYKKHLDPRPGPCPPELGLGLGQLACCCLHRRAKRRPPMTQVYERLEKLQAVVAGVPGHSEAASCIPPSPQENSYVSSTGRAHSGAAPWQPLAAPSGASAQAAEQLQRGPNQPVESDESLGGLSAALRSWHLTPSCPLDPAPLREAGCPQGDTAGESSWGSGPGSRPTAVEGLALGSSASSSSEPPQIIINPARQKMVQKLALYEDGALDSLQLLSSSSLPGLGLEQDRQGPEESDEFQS
# [2] = Cytotoxicity against human MWCL1 cells expressing MYD88 mutant assessed as cell killing measured after 72 hrs by CellTiter-Glo luminescent cell viability assay; assay type: functional, cell-based
# Outline: (§1)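 Cells were exposed to inhibitors for 72 h, and viability was read by CellTiter-Glo luminescence. EC50 values were derived from dose–response curves.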
# OCI-LY19 = assay: Cytotoxicity against human OCILY19 cells expressing MYD88 mutant assessed as cell killing measured after 72 hrs by CellTiter-Glo luminescent cell viability assay; assay type: functional, cell-based; outline: as §1
# OCI-Ly3 = assay: Cytotoxicity against human OCILY3 cells expressing MYD88 mutant assessed as cell killing measured after 72 hrs by CellTiter-Glo luminescent cell viability assay; assay type: functional, cell-based; outline: as §1
# OCI-Ly7 = assay: Cytotoxicity against human OCILY7 cells expressing MYD88 mutant assessed as cell killing measured after 72 hrs by CellTiter-Glo luminescent cell viability assay; assay type: functional, cell-based; outline: as §1
# TMD8 = assay: Cytotoxicity against human TMD8 cells expressing MYD88 mutant assessed as cell killing measured after 72 hrs by CellTiter-Glo luminescent cell viability assay; assay type: functional, cell-based; outline: as §1
# RPMI-8226 = assay: Cytotoxicity against human RPMI-8226 cells expressing MYD88 mutant assessed as cell killing measured after 72 hrs by CellTiter-Glo luminescent cell viability assay; assay type: functional, cell-based; outline: as §1
# Ramos = assay: Cytotoxicity against human Ramos cells expressing MYD88 mutant assessed as cell killing measured after 72 hrs by CellTiter-Glo luminescent cell viability assay; assay type: functional, cell-based; outline: as §1
# [3] = Cytotoxicity against human HBL1 cells expressing MYD88 mutant assessed as cell killing measured after 72 hrs by CellTiter-Glo luminescent cell viability assay; assay type: functional, cell-based; outline: as §1
# [4] = Cytotoxicity against human BCWM1 cells expressing MYD88 mutant assessed as cell killing measured after 72 hrs by CellTiter-Glo luminescent cell viability assay; assay type: functional, cell-based; details: BCWM1, 72 h; outline: as §1
# [5] = target: T2, Interleukin-1 receptor-associated kinase 4 (Homo sapiens, UniProt Q9NWZ3); assay: Inhibition of wild-type human partial length IRAK4 (M1 to S460 residues) expressed in mammalian expression system by Kinomescan method
# T2 sequence (Q9NWZ3 whole entry): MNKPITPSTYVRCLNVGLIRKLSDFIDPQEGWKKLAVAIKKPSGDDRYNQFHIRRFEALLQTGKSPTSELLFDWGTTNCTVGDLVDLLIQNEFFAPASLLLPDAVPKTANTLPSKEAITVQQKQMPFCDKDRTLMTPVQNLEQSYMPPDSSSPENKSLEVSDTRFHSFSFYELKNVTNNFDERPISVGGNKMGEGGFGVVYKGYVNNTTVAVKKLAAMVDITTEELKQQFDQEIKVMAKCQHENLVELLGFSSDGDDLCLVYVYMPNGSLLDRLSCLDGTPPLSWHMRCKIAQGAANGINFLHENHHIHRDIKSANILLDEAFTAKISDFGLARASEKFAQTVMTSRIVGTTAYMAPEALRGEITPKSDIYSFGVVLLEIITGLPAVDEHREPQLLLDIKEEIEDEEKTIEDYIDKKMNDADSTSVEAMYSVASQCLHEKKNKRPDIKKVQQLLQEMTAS
# [6] = target: T1, Interleukin-1 receptor-associated kinase 1; assay: Inhibition of wild-type human partial length IRAK1 (R194 to S712 residues) expressed in mammalian expression system by Kinomescan method
# Target sequence in this assay (P51617 whole entry): as the sequence (P51617 whole entry, looked up) above
# [7] = target: T1, Interleukin-1 receptor-associated kinase 1; assay: Inhibition of desthio-biotinylated JH-XIII-39-01 probe binding to IRAK1 in human BCWM1 cells assessed as blocking of IRAK1 pulldown at 5 to 10 uM measured after 90 mins by Western blot based pulldown assay; assay type: cell-based
# Target sequence in this assay (P51617 whole entry, looked up): as the sequence (P51617 whole entry, looked up) above
# [8] = target: T1, Interleukin-1 receptor-associated kinase 1; assay: Covalent binding affinity to recombinant IRAK1 (unknown origin) assessed as labeling at Cys302 residue site measured after 2 hrs by LC-MS analysis
# Target sequence in this assay (P51617 whole entry, looked up): as the sequence (P51617 whole entry, looked up) above
# [9] = target: T1, Interleukin-1 receptor-associated kinase 1; assay: Inhibition of recombinant IRAK1 (unknown origin) by Invitrogen adapta assay
# Target sequence in this assay (P51617 whole entry): as the sequence (P51617 whole entry, looked up) above
# [10] = target: T1, Interleukin-1 receptor-associated kinase 1; assay: Inhibition of desthio-biotinylated JH-XIII-39-01 probe binding to IRAK1 in human BCWM1 cells assessed as blocking of IRAK1 pulldown at 5 uM measured after 90 mins by Western blot based pulldown assay; assay type: cell-based
# Target sequence in this assay (P51617 whole entry, looked up): as the sequence (P51617 whole entry, looked up) above
# [11] = target: T2, Interleukin-1 receptor-associated kinase 4; assay: Inhibition of IRAK4 (unknown origin) using methylcoumarin-labeled peptide as substrate in presence of ATP by FRET assay
# [12] = target: T1, Interleukin-1 receptor-associated kinase 1; assay: Covalent binding affinity to recombinant IRAK1 (unknown origin) assessed as labeling at Cys302/Cys307 residue sites at ratio 3:1 measured after 2 hrs by LC-MS analysis
# Target sequence in this assay (P51617 whole entry, looked up): as the sequence (P51617 whole entry, looked up) above
# [13] = target: T3, Mitogen-activated protein kinase kinase kinase 19 (Homo sapiens, UniProt Q56UN5); assay: Inhibition of wild-type human partial length YSK4 (T1019 to H1328 residues) expressed in mammalian expression system by Kinomescan method
# T3 sequence (Q56UN5 whole entry): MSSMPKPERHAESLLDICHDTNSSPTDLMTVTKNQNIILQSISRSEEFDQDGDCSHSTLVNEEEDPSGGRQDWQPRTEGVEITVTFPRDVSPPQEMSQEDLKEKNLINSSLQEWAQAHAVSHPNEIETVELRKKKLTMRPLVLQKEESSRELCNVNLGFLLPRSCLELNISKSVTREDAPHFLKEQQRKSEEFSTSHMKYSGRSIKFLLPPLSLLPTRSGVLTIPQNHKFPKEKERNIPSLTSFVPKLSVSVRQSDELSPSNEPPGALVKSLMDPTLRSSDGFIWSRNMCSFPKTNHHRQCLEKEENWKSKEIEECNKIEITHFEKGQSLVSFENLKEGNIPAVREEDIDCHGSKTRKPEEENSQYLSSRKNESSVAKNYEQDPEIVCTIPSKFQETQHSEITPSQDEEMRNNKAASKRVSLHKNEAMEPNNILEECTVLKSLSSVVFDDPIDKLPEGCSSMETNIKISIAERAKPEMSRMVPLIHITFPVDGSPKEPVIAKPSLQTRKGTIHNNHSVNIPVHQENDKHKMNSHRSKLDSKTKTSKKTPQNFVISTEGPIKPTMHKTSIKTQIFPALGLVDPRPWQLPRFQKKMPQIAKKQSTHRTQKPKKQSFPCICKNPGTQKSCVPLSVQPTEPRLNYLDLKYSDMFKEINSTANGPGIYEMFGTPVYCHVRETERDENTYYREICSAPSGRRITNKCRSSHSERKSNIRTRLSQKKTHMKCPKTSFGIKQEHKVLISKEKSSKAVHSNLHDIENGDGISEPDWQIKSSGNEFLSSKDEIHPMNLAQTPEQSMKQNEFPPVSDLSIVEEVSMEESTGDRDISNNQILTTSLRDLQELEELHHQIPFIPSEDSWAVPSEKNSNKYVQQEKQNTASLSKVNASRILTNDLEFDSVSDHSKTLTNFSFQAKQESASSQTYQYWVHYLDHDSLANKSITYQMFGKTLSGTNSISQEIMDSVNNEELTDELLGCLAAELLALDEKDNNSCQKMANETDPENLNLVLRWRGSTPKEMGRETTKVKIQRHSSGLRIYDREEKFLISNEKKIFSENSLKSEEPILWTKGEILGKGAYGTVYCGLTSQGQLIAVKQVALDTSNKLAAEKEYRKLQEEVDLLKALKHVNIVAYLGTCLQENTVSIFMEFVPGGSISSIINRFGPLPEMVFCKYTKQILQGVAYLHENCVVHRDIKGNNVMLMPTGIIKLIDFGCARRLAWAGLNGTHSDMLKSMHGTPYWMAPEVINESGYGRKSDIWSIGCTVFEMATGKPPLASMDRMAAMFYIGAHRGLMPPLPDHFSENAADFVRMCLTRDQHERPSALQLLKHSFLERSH
# [14] = Homo sapiens, MWCL1, 72 h, read-out: EC50
# [15] = Homo sapiens, OCI-LY19, 72 h, read-out: EC50
# [16] = Homo sapiens, OCI-Ly7, 72 h, read-out: EC50
# [17] = Homo sapiens, TMD8, 72 h, read-out: EC50
# [18] = Homo sapiens, HBL1, 72 h, read-out: EC50
# [19] = Homo sapiens, RPMI-8226, 72 h, read-out: EC50
# [20] = Homo sapiens, OCI-Ly3, 72 h, read-out: EC50
# [21] = Homo sapiens, Ramos, 72 h, read-out: EC50
Compound,"EC50 [2, 14] [µM]",EC50 (OCI-LY19; [15]) [µM],EC50 (OCI-Ly3; oci-ly3),EC50 (OCI-Ly7; [16]) [µM],EC50 (TMD8; [17]) [µM],EC50 (RPMI-8226; rpmi-8226),EC50 (Ramos; ramos),"EC50 [3, 18] [µM]",EC50 [4] [µM],EC50 (TMD8; tmd8),EC50 (RPMI-8226; [19]) [µM],EC50 ([3]; hbl1),other results
C=CC(=O)Nc1ccc(C(=O)Nc2ccc(NC(=O)c3cccc(-c4ccn[nH]4)n3)cc2)cc1,4.91,0.71,Not Active,5.16,5.26,Not Active,Not Active,14.6,2.54,,,,Activity [1]: Active
CCC(=O)Nc1cccc(C(=O)Nc2ccc(NC(=O)c3cccc(-c4ccn[nH]4)n3)cc2)c1,,7.79,Not Active,20.7,,,Not Active,,19.9,Not Active,31.1,Not Active,EC50 ([2]; mwcl1): Not Active
COc1cc(N2CCOCC2)ccc1NC(=O)c1cccc(-c2ccn[nH]2)n1,,,,,,,,,,,,,IC50 [5]: 0.017 µM; IC50 [6]: 0.009 µM
C=CC(=O)Nc1cccc(C(=O)Nc2cccc(NC(=O)c3cccc(-c4ccn[nH]4)n3)c2)c1,29,2.9,Not Active,16.1,,Not Active,Not Active,,12.8,Not Active,,Not Active,inhibition [7]: Active; Activity [8]: Active
CN(C)C/C=C/C(=O)Nc1cccc(C(=O)Nc2ccc(NC(=O)c3cccc(-c4ccn[nH]4)n3)cc2)c1,8.13,1.8,,7.65,10.6,,,18.2,5.62,,19.8,,EC50 (OCI-Ly3; [20]): 14.3 µM; EC50 (Ramos; [21]): 6.99 µM; IC50 [9]: 0.052 µM; inhibition [10]: Active
CN(C)C/C=C/C(=O)Nc1cccc(C(=O)Nc2ccc(Nc3nccc(-c4cccnc4)n3)cc2)c1,,,,,,,,,,,,,IC50 [5]: > 10 µM; IC50 [6]: 0.0142 µM
C=CC(=O)Nc1ccc(C(=O)Nc2cccc(NC(=O)c3cccc(-c4ccn[nH]4)n3)c2)cc1,,,Not Active,,,Not Active,Not Active,,418,Not Active,,Not Active,EC50 ([2]; mwcl1): Not Active; IC50 [11]: > 10 µM; Activity [12]: Active; EC50 (OCI-LY19; oci-ly19): Not Active; EC50 (OCI-Ly7; oci-ly7): Not Active
CC1NC(=O)NC1CCCCCC(=O)NCCOCCOCCOCCNC(=O)CCN(C)C/C=C/C(=O)Nc1cccc(C(=O)Nc2ccc(NC(=O)c3cccc(-c4ccn[nH]4)n3)cc2)c1 (stereo not given),,,,,,,,,,,,,IC50 [9]: 0.07 µM
C=CC(=O)Nc1cccc(C(=O)Nc2ccc(NC(=O)c3cccc(-c4ccn[nH]4)n3)cc2)c1,3.88,0.59,,2.39,2.4,,,12.1,1.02,,5.13,,IC50 [13]: 0.057 µM; IC50 [11]: > 10 µM; EC50 (OCI-Ly3; [20]): 9.72 µM; inhibition [7]: Active; Activity [8]: Active; EC50 (Ramos; [21]): 1.79 µM

# From ChEMBL document CHEMBL4725474, “Discovery of a Selective, Covalent IRAK1 Inhibitor with Antiproliferative Activity in MYD88 Mutated B-Cell Lymphoma” (ACS Med Chem Lett, 2020)
